Reference: PubChem BioAssay AID552 (SRMLSC, 2006)
About 10 (0.05%) of roughly 20,000 compounds were called active. The sample as a whole holds a higher share of actives than the screen did. Unmarked numbers belong to inactive results. No stated cut-off is given here; in the data, active means inhibition above about 40%; inactive means the rest. Where a SMILES comes first, the peptide text is derived from it. [ ]: non-standard residue; d: D form. ξ: configuration not given here. ξV = CC(C)C(N)C(=O)O

Test: antibacterial activity on E. coli BW25113 – strain BW25113 wild type, absorbance readout, primary screen (AID 552);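 further: bacteria exposed to compound for 20 hours at 37 °C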
Settings: E. coli BW25113 growth inhibition, OD600; at 10 µM; hits give high values
Outline: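 System: bacterial strain in a whole-cell growth screen; medium: LB broth with 50 µg/mL kanamycin; detection: absorbance at 615 nm; schedule: 20 h exposure, 37 °C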
`CCSc1nc2c(c(=O)[nH]1)C(c1cccnc1)C(C(=O)OC(C)C)=C(C)N2` (stereo unspecified) gave an inhibition of -1.79%.
Work on `CCC1=C(C(=O)OC)C(c2cc(OC)ccc2OC)C(C#N)=C(N)O1` (stereo unspecified) yielded an inhibition of -1.96%.
For `COCCOC(=O)C1=C(C)NC(=O)CC1c1cc2c(cc1Br)OCO2` (stereo unspecified), the inhibition was -1.9%.
In the case of `CN(C)[C@@H]1C(=O)C(C(N)=O)=C(O)[C@@]2(O)C(=O)C3=C(O)c4c(O)ccc(Cl)c4[C@@H](O)[C@H]3C[C@@H]12`, the inhibition is reported as 43.4% (active).
`CCCOc1ccc(NC(=O)C2CCCNC2=O)cc1` (stereo unspecified) showed an inhibition of -30.8%.
Molecule `COc1ccccc1NC1=NC2(CCCC2)N=C(N)N1` has an inhibition of 5.8%.
Work on `O=C(CCN1C(=O)c2ccccc2C1=O)NCCN1CCOCC1` yielded an inhibition of 0.59%.
`CCCC(=O)Nc1ccc(C(=O)NCCCn2ccnc2)cc1` gave an inhibition of -11.9%.
`O=C(Nc1cccnc1)c1ccc2c(c1)OCO2` showed an inhibition of 6.74%.
`O=C1CSC(c2cccc(F)c2)N1c1ccccc1F` (stereo unspecified) showed an inhibition of 6.64%.
For `Cc1cc(C)c(C#N)c(SCc2[nH]nc3c2C(c2ccccc2)C(C#N)=C(N)O3)n1` (stereo unspecified), the inhibition was -3.73%.
In the case of `CS(=O)(=O)N(Cc1nc2sc3c(c2c(=O)[nH]1)CCCC3)C1CCCCC1`, the inhibition is reported as 9.07%.
`CCOc1ccc(Cn2nnc(C(=O)Nc3ccc(OC)cc3OC)c2N)cc1` showed an inhibition of 1.62%.
For `COC(=O)C(C)Sc1nc2c(c(=O)n(C)c(=O)n2C)n1Cc1cccc(C)c1` (stereo unspecified), the inhibition was 8.4%.
For `Cc1nc(C)c(C(=O)Nc2ccc(C)c(F)c2)o1`, the inhibition was -3.6%.
With `COC(=O)COc1ccc2oc(=O)cc(C)c2c1` the inhibition was -18.5%.
`CC(=O)Nc1ccc(S(=O)(=O)Nc2cccc(NC(=O)C(C)(C)C)c2)cc1` gave an inhibition of -16.1%.
`C=CCn1c(SCc2nnc(-c3ccccc3)o2)nnc1C(O)c1ccccc1` (stereo unspecified) showed an inhibition of -17.5%.
`CCC(=O)Nc1nc(OC)cc(OC)n1` gave an inhibition of -16.5%.
Work on `Nc1nc(SCCOc2ccccc2)n[nH]1` yielded an inhibition of 6.28%.
For `O=C(O)Cc1ccc(NC(=O)c2cccs2)cc1`, the inhibition was -19.2%.
For `O=C(O)C1CC=C(Cl)CC1C(=O)NCc1ccccc1` (stereo unspecified), the inhibition was -2.5%.
For `COC(=O)Cc1c(C)c2ccc(OCC(=O)NCc3ccc4c(c3)OCO4)cc2oc1=O`, the inhibition was -21.1%.
`CC1CCCC(N2CCN(C(=O)c3ccc(F)cc3)CC2)C1` (stereo unspecified) gave an inhibition of 8.12%.
For `CCCCNC(=O)c1ccccc1NC(=O)c1ccccc1N(C)S(C)(=O)=O`, the inhibition was -21%.
In the case of `CCCn1c(C(O)c2cc(OC)ccc2OC)nc2ccccc21` (stereo unspecified), the inhibition is reported as -24.6%.
For `Cc1cc(C)nc(SCc2nnc(SCC(=O)Nc3ncc(C)s3)n2Cc2ccco2)n1`, the inhibition was -3.82%.
Work on `CC(=O)NC(C(=O)NCC(N)=O)C(C)C` (stereo unspecified) (Ac-[ξV]-Gly-NH2) yielded an inhibition of 7.41%.
Work on `COc1ccc(CCNS(=O)(=O)c2ccc(C(=O)NCc3ccco3)cc2)cc1OC` yielded an inhibition of 8.04%.
For `O=C(CSc1nnc(-c2cccs2)n1-c1ccccc1)NCc1ccco1`, the inhibition was -20.9%.
`COc1ccccc1N1CCN(C(=O)c2cc(-c3ccc(Cl)c(Cl)c3)on2)CC1` gave an inhibition of -2.37%.
In the case of `CN(C)CCNC(CC(=O)Nc1ccc(Cl)c(Cl)c1)C(=O)O` (stereo unspecified), the inhibition is reported as -14.6%.
`C/C(=C(\C#N)C(=O)NCCCN1CCOCC1)N(C)C` showed an inhibition of 2.5%.
For `CC1(C)C(=O)Nc2ccccc2N1C(=O)COC(=O)Cn1cnc2ccccc2c1=O`, the inhibition was -1.7%.
Molecule `O=C(NCc1ccco1)c1cc(-c2cccnc2)nc2ccc(Cl)cc12` has an inhibition of -19.8%.
`CCC(Oc1ccccc1)C(=O)NCc1cccnc1` (stereo unspecified) showed an inhibition of -21.9%.
Molecule `COc1c(C(=O)N2CCCC2)ccc2ccccc12` has an inhibition of -8.42%.
Work on `O=C(c1ccco1)N1CCN(C(=O)C2CC(c3ccc(F)cc3)=NO2)CC1` (stereo unspecified) yielded an inhibition of 9.27%.
In the case of `CCOC(=O)n1c(SCC(=O)N(CC)CC)nc2ccccc21`, the inhibition is reported as -3.3%.
In the case of `Cc1cc2c(cc1C)NC(c1ccccn1)C1=C(CC(C)(C)CC1=O)N2` (stereo unspecified), the inhibition is reported as -18.9%.
For `Cc1ccc(-c2noc(CSc3nnc(-c4ccccc4)n3C)n2)cc1`, the inhibition was 13.8%.
With `Cc1cc(C)n(C(=O)c2ccc(S(=O)(=O)N3CCCC3)cc2)n1` the inhibition was -20.2%.
Molecule `CC(C)COC(=O)C1C2C=CC3(CN(C(C)c4ccc(Br)cc4)C(=O)C13)O2` (stereo unspecified) has an inhibition of 15.3%.
Work on `CNC(=O)NCCN1CCCC1=O` yielded an inhibition of 7.98%.
Molecule `O=C1CC(c2ccccc2)CC(O)=C1C=NCCN1CCOCC1` (stereo unspecified) has an inhibition of 0.58%.
Work on `COc1ccc(CC(=O)Nc2c3c(nn2-c2cccc(Cl)c2)CS(=O)C3)cc1` (stereo unspecified) yielded an inhibition of 13.4%.
Molecule `CCOC(=O)Cc1csc(NC(=O)CN(C)S(=O)(=O)c2ccc3c(c2)CCC(=O)N3)n1` has an inhibition of 3.09%.
Molecule `Cc1noc(C)c1C(=O)Nc1ccccn1` has an inhibition of -22.1%.
In the case of `Cc1cc(NC(=O)Cn2nc(C(F)(F)F)c3c2CCCC3)no1`, the inhibition is reported as -16.9%.
In the case of `O=C(CS(=O)(=O)Cc1ccccc1)Nc1cccnc1`, the inhibition is reported as 6.45%.
Work on `CCCCSc1nnc(-c2ccc(NC(=O)CC)cc2)n1C` yielded an inhibition of -21.9%.
For `COC(=O)CN(c1nc(C)c(Cl)c(OC)n1)S(=O)(=O)c1ccc(C)cc1`, the inhibition was -1.76%.
With `O=C(O)[C@@H]1CCCN1c1ncnc2sc3c(c12)CCC3` the inhibition was 5%.
Work on `Cc1nn(-c2ccccc2)c2[nH]c(C(F)(F)F)cc(=O)c12` yielded an inhibition of -5.63%.
In the case of `COCCCNC(=O)CSc1nc2ccc(N3CCOCC3)cc2c(=O)n1CCc1ccccc1`, the inhibition is reported as 1.57%.
With `CCCOc1ccccc1-c1nc(SCCC(=O)O)n[nH]1` the inhibition was -18.4%.
In the case of `CC1Cn2c(nnc2-c2cccs2)S1` (stereo unspecified), the inhibition is reported as -19.2%.
`CC(=O)NC1CC2CCCC(C1)N2CC(=O)Nc1ccccc1` (stereo unspecified) gave an inhibition of 6.86%.
`CN1C(C)(C)CC(NC(=O)CCC(=O)NC2CC(C)(C)N(C)C(C)(C)C2)CC1(C)C` gave an inhibition of -21%.
Molecule `COc1ccc(-c2nc(SCC(=O)N3CCOCC3)n[nH]2)cc1` has an inhibition of -14%.
`CCOC(=O)c1c(C)nc(-c2ccccc2)nc1NC(=O)C(C)C` showed an inhibition of -20.2%.
